Assay outcomes (PubChem)
MPTP block: inhibitors of mitochondrial permeability transition pore; inhibition, % at 10 µM; isolated mouse mitochondria, Ca2+ swelling absorbance, 30 min; 360,000 tested, 1.4% active; AID 602449;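 active = inhibition of 50% or more, scaled per plate between neutral and stimulator controls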
TAAR1 ag: human TAAR1 agonism; Q96RJ0; CHO RD-HGA16 TAAR1, Fluo-8 calcium fluorescence; vehicle wells 0%, saturating PEA agonist 100%; activation, % at 3 µM; 360,000 tested, 0.99% active;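 active = activation above the mean activation of all test compounds in the run plus 3 SD, cut at about 38% in these data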
Target sequence (Q96RJ0 whole entry, looked up): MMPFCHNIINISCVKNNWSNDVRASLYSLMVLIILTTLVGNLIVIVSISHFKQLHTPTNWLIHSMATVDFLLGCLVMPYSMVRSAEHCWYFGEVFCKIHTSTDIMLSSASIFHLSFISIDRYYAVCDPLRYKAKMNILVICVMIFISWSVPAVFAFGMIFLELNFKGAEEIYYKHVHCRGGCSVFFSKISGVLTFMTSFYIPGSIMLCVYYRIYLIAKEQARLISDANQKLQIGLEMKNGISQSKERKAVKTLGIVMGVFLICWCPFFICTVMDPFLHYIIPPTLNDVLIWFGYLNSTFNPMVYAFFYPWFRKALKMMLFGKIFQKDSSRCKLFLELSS
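Test system: RD-HGA16 (CHO) cells co-expressing Gα16 and hTAAR1; dosing: one-point dosing at 3 µM (nominal); timing: 17-24 h seeding, 75 min 37 °C dye, 30 min RT; signal: kinetic Fluo-8 calcium fluorescence; read-out basis: % activation relative to PEA EC100 response; controls: DMSO and PEA EC100; replicates: n 1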
TAAR1 antagonist: human TAAR1 antagonism. CHO RD-HGA16 TAAR1, Fluo-8 calcium fluorescence, antagonist. AID 624466. inhibition, % at 3 µM. Q96RJ0. 360,000 tested, 1.5% active;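 active = inhibition above a per-plate cutoff, the mean inhibition of test compounds on that plate plus 3 SD, cut at about 49% in these data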
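System: CHO RD-HGA16 cells bearing hTAAR1. Reagent: EC80 β-phenethylamine stimulus. Schedule: seeding 17-24 h prior, 75-min 37 °C, 30-min RT dye loading. Signal: Fluo-8 intracellular calcium dye fluorescence, real-time kinetic reads. Read-out: % inhibition from peak post-agonist over basal fluorescence ratio. Benchmarks: vehicle wells and EC80 agonist wells. Replicates: n of 1.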
GPR7 antag: blocks human GPR7 receptor signaling; 290,000 tested, 1.1% active; P48145; AID 1861; inhibition, % at 4.4 µM; GPR7-expressing cells, fluorescence antagonist assay; in the data active = inhibition above about 16%, passing the limit was not always enough;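 also: cells stimulated with the agonist NPW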
Target sequence (P48145 whole entry, looked up): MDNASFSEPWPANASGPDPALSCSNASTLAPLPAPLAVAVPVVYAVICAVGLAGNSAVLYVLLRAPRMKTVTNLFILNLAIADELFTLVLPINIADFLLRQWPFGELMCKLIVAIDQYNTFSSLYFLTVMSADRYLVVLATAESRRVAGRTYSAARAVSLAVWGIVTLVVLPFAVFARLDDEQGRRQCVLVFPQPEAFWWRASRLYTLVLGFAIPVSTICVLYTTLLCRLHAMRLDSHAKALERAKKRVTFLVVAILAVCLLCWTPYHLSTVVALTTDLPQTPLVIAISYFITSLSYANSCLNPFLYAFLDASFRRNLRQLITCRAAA
DAGLB inhibitor: diacylglycerol lipase beta (human) inhibition; AID 504411; Q8NCG7; inhibition, % at 5.17 µM; 340,000 tested, 0.059% active; HEK293T DAGLB membrane lysate, EnzChek fluorogenic substrate; in the data active = inhibition above about 34%
GPR7 antag cf: confirmation of human GPR7 antagonists; shares compounds with GPR7 antag; GPR7-expressing cells, calcium fluorescence antagonist mode; inhibition, % at 4.4 µM; 2,400 tested, 52% active; AID 1952; in the data active = inhibition above about 24%;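 also: stimulated with the GPR7 agonist NPW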
MCHR1 antagonist: counter-screen for GPR7 antagonists: antagonists of human MCHR1. inhibition, % at 4.4 µM. AID 2148. MCHR1-expressing cells, fluorescence antagonist assay. 2,400 tested, 62% active. shares compounds with GPR7 antag; in the data active = inhibition above about 22%
Hits are given with their value; n = inactive; x = no result shown; ! = not active in a repeat. Compounds with a hit are over-represented: about 4% of the library has one in this group of screens.

SMILES | MPTP block | TAAR1 ag | TAAR1 antagonist | GPR7 antag | DAGLB inhibitor | GPR7 antag cf | MCHR1 antagonist
CC(=O)N(C(C)=O)c1ccc2c(c1)OCCO2 | n | n | n | x | n | x | x
Cn1c(Cc2cccc3ccccc23)nnc1SCc1ccc([N+](=O)[O-])cc1 | n | n | n | 29 | n | n | n
Clc1ccc(CSc2nnc(-c3ccccn3)n2Cc2ccco2)cc1Cl | n | n | n | x | x | x | x
COc1ccccc1NC(=O)c1cc(-c2cc(OC)c(OC)c(OC)c2)nc2ccccc12 | n | n | n | n | n | x | x
Cc1ccccc1CNC(=O)c1ccc(CSCc2ccccc2)cc1 | n | n | n | 31.7 | n | 24.9 | 48.4
O=C1C(=Cc2ccc(F)cc2)CCc2ccccc21 | n | n | n | x | x | x | x
N#Cc1ccc(S(=O)(=O)NCC2CCN(C(=O)C(=O)c3cc4ccccc4o3)CC2)cc1 | x | n | n | x | x | x | x
NC(=S)n1[nH]c(-c2ccc([N+](=O)[O-])cc2)c(N=Nc2ccc(O)cc2)c1=O | n | n | n | n | n | x | x
COc1ccc(C(=O)NCCc2ccccc2)cc1[N+](=O)[O-] | n | n | n | 31 | n | n | n
Cc1ccccc1OCC(O)Cn1c(=N)n(CCN2CCOCC2)c2ccccc21 (centres undefined) | n | n | n | 32.7! | n | n | 26.2
COC(=O)c1cc(OC)c(OC)cc1NC(=S)Nc1cc(Cl)ccc1OC | n | n | n | n | n | x | x
CC(C)NS(=O)(=O)c1ccc(CCC(=O)N2CCCCC2)cc1 | n | n | n | 22.5 | n | n | n
CC(C)Cc1cc(C(=O)N2CCCC(CO)(Cc3ccc(F)cc3F)C2)n[nH]1 (centres undefined) | n | n | n | x | n | x | n
COc1cccc(-c2cc3nc(NCCN4CCCC4)n(C)c(=O)c3s2)c1 | n | n | n | x | x | x | x
Cc1ccsc1CNC(=O)C1(C)CCN1C(C)C (centres undefined) | n | n | n | x | x | x | x
COc1ccc(-c2cc(C(=O)Nc3ccccc3SC)no2)cc1 | n | n | n | n | n | x | x
Cc1ccccc1N=Nc1c(C)[nH]n(-c2ccccc2)c1=O | x | x | x | n | x | x | x
Cc1csc(NC(=O)CSc2nnc(Cc3cccn3C)n2CCc2ccccc2)n1 | n | n | n | 28 | n | n | n
CN(c1ccccc1)P(=O)(N(C)c1ccccc1)N(C)c1ccccc1 | n | n | n | 28 | n | 34 | 37
Cc1cc(-c2ccc(C)c(S(=O)(=O)N3CCN(c4ccccn4)CC3)c2)on1 | n | n | n | 28 | n | 32 | 62
COc1cc(OC)nc(Nc2nc(C(N)Cc3ccccc3)cs2)n1 (centres undefined) | n | n | n | x | x | x | x
Cc1cccc(OCCNc2ccc([N+](=O)[O-])cn2)c1 | n | n | n | 32.2 | n | 48.2 | 38.9
Cc1cc2c(cc(C(=O)N3CCC(C(=O)N4CCCC4)CC3)n2Cc2c(F)cccc2Cl)o1 | n | n | n | 27 | n | n | n
COC(=O)[C@]12C[C@H](CC(=O)N3CCC(c4ccccc4)CC3)C(=O)N(Cc3ccc4c(c3)OCO4)C1=C[C@H](COCc1ccccc1)O[C@@H]2C | x | n | n | x | x | x | x
CCN1C(=O)[C@@H]2[C@@H]3CN(S(=O)(=O)c4ccc(C)cc4)[C@@H](c4ccccc4Cl)[C@@H]3C(=O)C[C@@H]2C1=O | n | n | n | x | x | x | x
SMILES | MPTP block | TAAR1 ag | TAAR1 antagonist | GPR7 antag | DAGLB inhibitor | GPR7 antag cf | MCHR1 antagonist
c1ccc(Nc2ccccc2Nc2ccccn2)nc1 | n | n | n | 53 | n | n | n
O=C1Nc2cc(C(=O)NCCCN3CCOCC3)ccc2S/C1=C/c1ccccc1F | n | n | n | 39.8 | n | 33.5 | 27.9
COc1ccc(/C=N\NC(=O)c2cc(O)c(O)c(O)c2)cc1COc1ccc(C(=O)OCC(C)C)cc1 | n | n | n | n | n | x | x
O=C(OCC(=O)N1CCN(S(=O)(=O)c2ccccc2)CC1)c1ccc([N+](=O)[O-])o1 | n | n | n | 28.8 | n | n | n
Cc1ccc([N+](=O)[O-])cc1NC(=O)c1c(-c2ccccc2)noc1C | n | n | n | n | n | x | x
COc1cc(OC)cc(C(=O)N[C@H](C(=O)OCC(=O)Nc2ccc(F)c(F)c2)C(C)C)c1 | n | n | n | 21.3 | n | 33.7 | 48.3
Cn1c(Cc2cccs2)nnc1SCC(=O)N1CCCc2ccccc21 | n | n | n | n | n | x | x
COc1ccccc1CN1CCNC(=O)C1CC(=O)O (centres undefined) | n | n | n | n | n | x | x
COc1ccc(N2CCN(C(=O)CCc3ccc(S(=O)(=O)NC(C)C)cc3)CC2)cc1 | n | n | n | n | n | x | x
N=c1n(Cc2ccccc2)c2ccccc2n1CC(O)COc1ccccc1 (centres undefined) | n | n | n | n | n | x | x
CC(=O)c1cccc(NC(=O)c2ccc(N(Cc3ccc(C)cc3)S(C)(=O)=O)cc2)c1 | n | n | n | 36.7 | n | n | 49.5
COC(=O)[C@@]12C[C@@H](CC(=O)NCCc3ccccc3OC)C(=O)N(Cc3ccccc3)C1=CCC(C)(C)C2 | n | n | n | x | x | x | x
CS(=O)(=O)N1CCc2cc(-c3csc(NC(=O)Cc4cccs4)n3)ccc21 | n | n | 50.4 | 38.6 | n | 69.4 | 82.6
CCCCn1nnnc1C(c1ccccc1)N1CCN(c2cccc(C)c2C)CC1 (centres undefined) | n | n | n | x | x | x | x
COc1cc(/C=C(/C(=O)c2cccs2)c2nc3ccccc3[nH]2)ccc1O | n | n | n | n | n | x | x
CNC(=S)N/N=C/c1ccccc1Cl | n | n | n | n | n | x | x
O=C(Oc1ccc(C(=S)N2CCCCC2)cc1)c1ccccc1 | n | n | n | 26 | x | 55 | 56
COc1cc(CNC(C)(C)CO)cc(Br)c1OCc1ccc(Cl)cc1Cl | n | n | n | 29 | n | 57 | 57
O=C(N/N=C/c1ccncc1)c1ccccc1OCc1ccc(Br)cc1 | n | n | n | 31.3 | n | 25.3 | 42.7
Cc1cc(C)c2oc(C(=O)N(Cc3ccccc3)c3ccccn3)cc(=O)c2c1 | n | n | n | 26 | n | n | n
CC#CCN(Cc1ccco1)C(=O)C1CCC(=O)N(CCc2cccc(F)c2)C1 (centres undefined) | n | n | n | x | n | x | x
OC(c1ccccc1)(c1ccccc1)C1CCN(CCCOc2cccc(OC(F)(F)F)c2)CC1 | n | n | n | x | x | x | x
FC(F)(F)c1cccc(-c2nc3nc(Cl)c(Cl)nc3[nH]2)c1 | n | x | x | 25 | n | 37 | 48
CC(=O)c1cccc(NS(=O)(=O)c2ccc(C(=O)Nc3ccccc3)cc2)c1 | n | n | n | 21.5 | n | 28.9 | 49.6
Cc1ccc2c(c1)C(N1CCCC1=O)CC(c1ccco1)N2 (centres undefined) | n | n | n | 31.0 | n | n | n
